# Test results from PubChem BioAssay.
# Activity calls are given as the source filed them.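 Rule for the calls, unless noted: active = inhibition above 20% together with a positive visual image hit; inconclusive = visual image hit but inhibition not above 20%; inactive = no visual image hit.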
# How the values were obtained:
# [1] = inhibitors of TNFa-induced NFkB p65 translocation, primary screen, imaging, HUVEC, MLSMR starter and 10KST1 sets (AID 438); details: HUVEC TNFa-induced p65 nuclear translocation; cell count: measured here: nuclei count (cytotoxicity indicator), at 2.08 µM; inhibition: at 2 µM, stronger effect = higher value, 0% TNFa-plus-vehicle, 100% no-TNFa wells;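 note: compound added about 3h40 before a 20 min TNFalpha stimulation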;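 for inhibition: signal is the nuclear over cytoplasmic p65 intensity ratio per well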
# [2] = inhibitors of E-selectin induction by TNFa, primary screen, imaging, HUVEC, immunofluorescence, MLSMR starter and 10KST1 sets (AID 487;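 active = visually confirmed hit in the image check and inhibition above 20%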;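 for inhibition: signal is fraction of cell area covered by stained E-selectin grains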;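 for nuclei count: 100% = median nuclei count of all wells on the same plate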); details: HUVEC TNFalpha-induced E-selectin immunofluorescence imaging, at 2 µM; inhibition: stronger effect = higher value; nuclei count: measured here: cell number, toxicity
# [3] = DUSP6 inhibitors restoring Erk phosphorylation by chemical complementation, primary imaging in DUSP6-transfected HeLa (AID 609;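 active = compounds giving at least 50% inhibition in the cell-based MKP-3 phosphatase rescue imaging test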;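 for inhibition: phospho-Erk level distribution per well compared with pooled transfected vehicle control wells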); details: HeLa MKP-3 transfected, phospho-Erk imaging KS statistic, at 10 µM, cells stimulated with TPA for 15 min
# [4] = target: Dual specificity protein phosphatase 6 (Homo sapiens) (UniProt Q16828); test: as above; details: HeLa MKP-3 transfected, phospho-Erk imaging KS statistic; at 10 µM; stronger effect = higher value; cells stimulated with TPA for 15 min
# [5] = target: Voltage-gated potassium channel subunit beta-2 (Rattus norvegicus) (UniProt P62483); test: KvBeta enzyme negative modulators, primary screen, biochemical, NADPH fluorescence (AID 622;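 active = fluorescence slope higher than the sample average by over 3 SD, cut at about -0.22 in these data, passing the limit was not always enough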;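 note: slope of raw intensity against log time taken from 70 to 1610 s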); details: recombinant KvBeta, 4-cyanobenzaldehyde reduction, at 10 µM, stronger effect = higher value
# [6] = target: Voltage-gated potassium channel subunit beta-2 (Rattus norvegicus) (UniProt P62483); test: KvBeta positive modulators, primary screen, biochemical, NADPH fluorescence (AID 623;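 active = NADPH fluorescence slope more negative than the mean of all samples by about 3 SD, 99.7% confidence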;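 note: fluorescence intensity change per second fitted from 20 to 320 s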); details: Recombinant KvBeta, NADPH fluorescence decrease slope, 10 min; at 10 µM; stronger effect = lower value
# [7] = target: Alpha-2C adrenergic receptor (Homo sapiens) (UniProt P18825); test: modulators of alpha2C/GIRK thallium flux, primary screen, cell-based, HEK293 alpha2C/GIRK1/2 (AID 624;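 active = fluorescence slope after compound addition differing from the mean of all screened samples at 99.7% confidence, in either direction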;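 note: slope of fluorescence ratio to pre-addition baseline per second over 15 to 24 s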); details: thallium flux BTC fluorescence, at 10 µM, actives lie on both sides
# [8] = inhibitors of larval lipid processing in zebrafish, primary screen, whole organism, PED6 fluorescence, gall bladder and intestine (AID 686;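 active = a full or partial loss of lipid-probe fluorescence in the fish gall bladder, intestine or both, judged by eye; inactive = no fluorescence loss, or compound toxic to the fish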;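 note: larvae 5 to 7 days old with five fish per well; signal comes from phospholipase A2 cleavage of quenched PED6 carried via bile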); details: Zebrafish larvae PED6 lipid processing, fluorescence scoring; screened at 20 µM (by protocol)
# Summary of the method: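 Incubation: overnight exposure of larvae to compound plus PED6 / Test system: live zebrafish larvae aged 5-7 days, whole organism / Amount: 5 larvae per well / Read-out basis: visual per-well fluorescence inhibition score / Signal: visual fluorescence microscopy scoring of gall bladder, gut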
# [9] = inhibitors of Chlamydomonas gravitaxis, primary screen, whole organism, Chlamydomonas reinhardtii, WT vs cilia-less mutant, absorbance, 96-well (AID 463189;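 active = inhibition at or above 50% relative to wild type and mutant plate controls; inactive = inhibition below 50%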;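 note: 0% = wild type cc124 cells in DMSO and 100% = ciliumless bld1 mutant cells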); details: OD600 absorbance, 2 days, at 10 µM, stronger effect = higher value
# [10] = measured here: cell density z-score
# [11] = measured here: nuclear c-Myc green intensity z-score
# [12] = measured here: nuclear pErk red intensity z-score, stronger effect = higher value
# Dual specificity protein phosphatase 6 (Homo sapiens), sequence (Q16828 whole entry, looked up): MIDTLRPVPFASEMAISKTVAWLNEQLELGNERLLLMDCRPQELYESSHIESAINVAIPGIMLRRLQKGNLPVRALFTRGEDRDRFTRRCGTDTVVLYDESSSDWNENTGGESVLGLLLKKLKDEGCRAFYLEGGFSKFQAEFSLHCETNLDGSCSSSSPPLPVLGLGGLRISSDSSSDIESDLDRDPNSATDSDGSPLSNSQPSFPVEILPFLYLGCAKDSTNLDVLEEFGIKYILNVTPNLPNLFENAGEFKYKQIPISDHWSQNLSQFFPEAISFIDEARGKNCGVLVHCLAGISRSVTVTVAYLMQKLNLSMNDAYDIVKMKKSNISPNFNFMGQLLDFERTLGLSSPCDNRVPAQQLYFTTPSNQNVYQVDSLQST
# Alpha-2C adrenergic receptor (Homo sapiens), sequence (P18825 whole entry, looked up): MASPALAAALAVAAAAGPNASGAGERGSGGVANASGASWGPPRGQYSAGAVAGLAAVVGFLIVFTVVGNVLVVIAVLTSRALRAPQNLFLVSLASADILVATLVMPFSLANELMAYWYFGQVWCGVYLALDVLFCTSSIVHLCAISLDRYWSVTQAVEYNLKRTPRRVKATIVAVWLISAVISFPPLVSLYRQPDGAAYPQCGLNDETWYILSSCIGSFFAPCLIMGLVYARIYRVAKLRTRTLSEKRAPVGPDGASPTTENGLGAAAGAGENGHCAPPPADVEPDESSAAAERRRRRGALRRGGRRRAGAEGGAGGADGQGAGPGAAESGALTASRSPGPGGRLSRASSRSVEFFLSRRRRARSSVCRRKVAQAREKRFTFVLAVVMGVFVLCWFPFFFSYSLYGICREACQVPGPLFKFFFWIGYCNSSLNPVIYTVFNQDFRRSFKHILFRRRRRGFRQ
# Voltage-gated potassium channel subunit beta-2 (Rattus norvegicus), sequence (P62483 whole entry, looked up): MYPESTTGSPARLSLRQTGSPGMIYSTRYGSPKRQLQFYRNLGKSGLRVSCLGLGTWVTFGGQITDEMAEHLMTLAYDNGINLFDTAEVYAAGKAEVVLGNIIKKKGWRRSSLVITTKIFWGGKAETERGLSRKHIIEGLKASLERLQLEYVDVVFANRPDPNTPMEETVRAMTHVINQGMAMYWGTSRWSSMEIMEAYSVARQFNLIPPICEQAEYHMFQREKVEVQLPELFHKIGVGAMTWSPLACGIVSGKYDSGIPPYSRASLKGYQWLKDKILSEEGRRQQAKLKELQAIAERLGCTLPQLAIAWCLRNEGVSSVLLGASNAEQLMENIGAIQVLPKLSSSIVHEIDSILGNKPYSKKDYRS
Compound,cell count [1],inhibition [1],inhibition [2],nuclei count [2] [%],"z-score [3, 10]","z-score [3, 11]","z-score [3, 12]",inhibition [4],fluorescence slope [5],NADPH fluorescence slope [6],slope [7],outcome [8],inhibition [9]
Cc1nc(NCCN)c(C#N)c2c1COC(C)(C)C2,666,-1.2% (inactive),-117% (inactive),165,-0.432,-0.111,-0.818,1.75% (inactive),-0.506 (inactive),-1.4e-06 (inactive),0.00551 (inactive),inactive,1.63% (inactive)
Nc1nnc(CSCc2ccc(F)cc2)s1,537,7% (inactive),23.2% (inactive),111,-1.12,1.17,-0.516,-13.3% (inactive),-0.473 (inactive),-2.4e-05 (inactive),0.00497 (inactive),inactive,3.98% (inactive)
CN(C)c1nc2n(c(=O)n1)C(C#N)CS2 (configuration not stated),364,-3.1% (inactive),-192% (inactive),105,0.947,-1.21,-1.65,13.2% (inactive),-0.438 (inactive),-5.8e-06 (inactive),0.00693 (inactive),inactive,-3.08% (inactive)
O=C(c1ccc(=O)oc1)N1CCOCC1,357,-5.3% (inactive),-8.3% (inactive),167,1.26,-0.649,0.718,-6.59% (inactive),-0.46 (inactive),-0.000126 (inactive),0.0053 (inactive),inactive,25% (inactive)
CSc1nnc2n(C3CCCCC3)c(=O)c3c4c(sc3n12)CCCC4,609,-10.6% (inactive),-12.8% (inactive),111,-0.921,-0.992,-0.882,-2.07% (inactive),-0.502 (inactive),-0.000304 (inactive),0.0054 (inactive),inactive,-18.3% (inactive)
C=CCc1c(C)c(C#N)c2nc3ccccc3n2c1N1CCN(C)CC1,528,-23% (inactive),-93.7% (inactive),150,-0.94,-0.784,-1.36,-15% (inactive),-0.476 (inactive),-2e-05 (inactive),0.00524 (inactive),inactive,7.97% (inactive)
CSc1nc(N2CCCC2)c2c(c1C#N)CC(C)(C)OC2,568,-4.5% (inactive),-28.5% (inactive),171,0.89,-1.74,0.374,5.65% (inactive),-0.314 (inactive),8.2e-06 (inactive),0.00565 (inactive),inactive,10.3% (inactive)
CCCCOc1ccc(CSC(CC(=O)O)C(=O)O)cc1 (configuration not stated),336,-16.7% (inactive),-75.1% (inactive),114,-0.61,-0.895,0.193,3.5% (inactive),-0.433 (inactive),-0.000104 (inactive),0.00541 (inactive),inactive,1.39% (inactive)
Nc1nc(NC(=O)Cc2ccccc2)nn1-c1ccccc1,330,-5.8% (inactive),16% (inactive),153,-1.12,1.13,0.973,9.42% (inactive),-0.381 (inactive),-0.000121 (inactive),0.00768 (inactive),inactive,14.3% (inactive)
CC(=O)Nc1cccc(NC(=O)CSc2nc(C)c(C)c(C)c2C#N)c1,546,-8.2% (inactive),28% (inactive),174,0.636,0.622,-1.1,-4.27% (inactive),-0.4 (inactive),-9.2e-06 (inactive),0.0055 (inactive),inactive,-2.25% (inactive)
COc1cc(-c2nn3c(C4CCCCC4)nnc3s2)cc(OC)c1OC,535,-28.6% (inactive),-115% (inactive),167,-1.15,0.143,1.4,-7.86% (inactive),-0.479 (inactive),-0.000183 (inactive),0.00564 (inactive),inactive,12.1% (inactive)
COc1ccc(N2CCN(C3CC(=O)NC3=O)CC2)cc1 (configuration not stated),540,-26.9% (inactive),-161% (inactive),176,0.114,-0.641,-1.94,9.82% (inactive),-0.548 (inactive),-4.7e-05 (inactive),0.00484 (inactive),inactive,5.23% (inactive)
CC1(C)CC(=O)C2=C(C1)N(Cc1ccco1)C(=O)C2(NC(=O)c1cccnc1)C(F)(F)F (configuration not stated),499,-8.6% (inactive),-131% (inactive),136,-1.48,-1.13,0.615,3.5% (inactive),-0.492 (inactive),-6.7e-05 (inactive),0.00643 (inactive),inactive,0.823% (inactive)
CCCCN(CCCC)c1nc2ccccc2nc1C(C#N)C(=O)NCCCOC (configuration not stated),382,-6.8% (inactive),-187% (inactive),156,-0.742,0.7,0.633,-5.89% (inactive),-0.0828 (active),9.1e-06 (inactive),0 (active),inactive,5.14% (inactive)
